Results collected from several papers.
Compare with care: the assays were run in different laboratories.
Target: Dual specificity tyrosine-phosphorylation-regulated kinase 1A (DYRK1A, Homo sapiens, UniProt Q13627)

Compound | test | setting | measurement | value
O=c1[nH]c2ccccc2n1C1CCN(Cc2ccc(-c3[nH]c4cc5ncnc5cc4nc3-c3ccccc3)cc2)CC1 | cell-free assay | 0.5 µM | remaining signal | 101%
Cn1cc(-c2cc(F)cc(N3CCn4c(cc5c4CCCC5)C3=O)c2CO)cc(Nc2ccc(N3CCN(C4COC4)CC3)cn2)c1=O | enzyme activity, inhibitor | 0.1 µM | inhibition | 4%
COc1ncccc1-c1cnn2ccc(N3CCN(C(=O)OC(C)C)CC3)nc12 | binding, competition with immobilised ligand | 1 µM | remaining binding | 95%
Cn1cncc1[C@](O)(COc1ccc(C#N)cc1-c1ccc(OC(F)(F)F)cc1)c1ccc(C#N)cc1 | cell-free assay, competition with immobilised ligand | 1 µM | remaining binding | 81%
Cn1cc(-c2cccc(N3CCc4c(sc5c4CC(C)(C)C5)C3=O)c2CO)cc(Nc2ccncn2)c1=O | enzyme activity, inhibitor | 1 µM | inhibition | 5%
COc1cc(Nc2ncc(F)c(Nc3ccc4c(n3)NC(=O)C(C)(C)O4)n2)cc(OC)c1OC | binding, competition with immobilised ligand | 10 µM | inhibition | 91%
CC(C)(C)c1cc(C=C(C#N)C#N)cc(Br)c1O | enzyme activity, inhibitor | 0.5 µM | remaining activity | 95.4%
Cc1nn(C)cc1-c1nc2c(N3CCN(Cc4ccc(Cl)cc4)CC3)c(Cl)cnc2[nH]1 | binding, competition with immobilised ligand | 1 µM | remaining binding | 82%
N#CC1(c2ccccn2)CCN(Cc2cc(C(=O)O)c(=O)n3ccccc23)CC1 | cell-free assay, competition with immobilised ligand | 1 µM | remaining binding | 97%
Nc1ncc(-c2nc(N3CCOCC3)nc(N3CCOCC3)n2)c(C(F)F)n1 | cell-free assay, competition with immobilised ligand | 10 µM | remaining binding | 48%
